By MIC is commonly meant the smallest concentration in the dilution series that meets the test's criterion for growth inhibition. A low value points to inhibition by little substance.

One data set has as its system Bacillus subtilis. The data set is described as follows: Antimicrobial activity against Bacillus subtilis 104 by serial dilution method. The conditions noted are these: for MIC: Bacillus subtilis, 104. The data set is classed as functional.
The next data set has as its system Vaccinia virus. The data set is described as follows: Antiviral activity against Vaccinia virus infected in L929 cells assessed as reduction in plaque formation after 3 to 4 days by crystal violet staining method. The format is functional, organism-based. The conditions noted are these: Orthopoxvirus vaccinia.
A further data set concerns Staphylococcus aureus. Kind of data set: Antimicrobial activity against Staphylococcus aureus 11 by serial dilution method. The format is functional. As to conditions: for MIC: Staphylococcus aureus, 11.
For data set [1], the system named is Mycobacterium tuberculosis. Kind of data set: Antimicrobial activity against Mycobacterium tuberculosis H37Rv by agar dilution method. The data set is classed as functional. The conditions noted are these: for MIC: Mycobacterium tuberculosis, H37Rv. The method in brief:
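Agar dilution: the hydrazone is dissolved in warm Middlebrook agar and serially diluted into two quadrants of a quartered dish, with two drug-free quadrants. After cooling, 0.1 mL of M. tuberculosis suspension (McFarland no. 1, set spectrophotometrically) is inoculated. Plates are incubated 14 days at 37 °C under 5% CO2 and scored for colonies. Run in duplicate.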

Another data set relates to Clostridium perfringens. The data set is described as follows: Antimicrobial activity against Clostridium perfringens 2 by serial dilution method. The conditions noted are these: for MIC: Clostridium perfringens, 2. The data set is classed as functional. The method in brief: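 Broth MICs were determined by serial dilution of the hydrazones, run in triplicate. Where results differed, the standard deviation of the three determinations is reported.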

The subject of another data set is Mycolicibacterium phlei. The data set is described as follows: Antimicrobial activity against Mycobacterium phlei 111 by serial dilution method. The format is functional. The conditions noted are these: for MIC: Mycolicibacterium phlei, 111.
Another data set concerns L929. Kind of data set: Cytotoxicity against mouse L929 cells by microscopic analysis. The format is cell-based.

Structures are written as SMILES. ≈ marks a conversion by molar mass, not a printed value. Calls of active or inactive are those of the source.

For the molecule `CO[C@H]1/C=C/O[C@@]2(C)Oc3c(C)c(O)c4c(O)c(c(/C=N/NC(=O)CN5CCN(c6ccc(F)cc6)CC5)c(O)c4c3C2=O)NC(=O)/C(C)=C\C=C\[C@H](C)[C@H](O)[C@@H](C)[C@@H](O)[C@@H](C)[C@H](OC(C)=O)[C@@H]1C`, the “log(1/C)” value in the data set on Bacillus subtilis was 5.3; in the data set with Staphylococcus aureus it was 7.06; in data set [1], 4.81; in the data set with Clostridium perfringens it was 8.51; with Mycolicibacterium phlei, 5.22. Moreover, the MIC worked out at 4.8 µg/mL (≈ 5 µM) in the data set with Bacillus subtilis; 0.084 µg/mL (≈ 0.0875 µM) against Staphylococcus aureus; 15 µg/mL (≈ 15.6 µM) in data set [1]; 0.005 µg/mL (≈ 0.00521 µM) against Clostridium perfringens; 5.75 µg/mL (≈ 5.99 µM) against Mycolicibacterium phlei. Moreover, in the data set with Vaccinia virus, the result was inactive. Also, in the data set on L929, the Activity entry was “Toxic”.
Consider `COc1ccc(N2CCN(CC(=O)N/N=C/c3c4c(O)c5c(O)c(C)c6c(c5c3O)C(=O)[C@@](C)(O/C=C/[C@H](OC)[C@@H](C)[C@@H](OC(C)=O)[C@H](C)[C@H](O)[C@H](C)[C@@H](O)[C@@H](C)/C=C/C=C(/C)C(=O)N4)O6)CC2)cc1`, for which the “log(1/C)” value was determined as 4.93 with Bacillus subtilis; 7.26 in the data set on Staphylococcus aureus; 4.81 in data set [1]; 8.14 in the data set on Clostridium perfringens; 5.27 in the data set on Mycolicibacterium phlei. The MIC against Bacillus subtilis worked out at 11.3 µg/mL (≈ 11.6 µM); against Staphylococcus aureus, 0.054 µg/mL (≈ 0.0555 µM); in data set [1], 15 µg/mL (≈ 15.4 µM); with Clostridium perfringens it was 0.007 µg/mL (≈ 0.0072 µM); against Mycolicibacterium phlei, 5.25 µg/mL (≈ 5.4 µM). Besides, the result in the data set on Vaccinia virus was inactive. Besides, in the data set on L929, the Activity entry is “Toxic”.
Take `CO[C@H]1/C=C/O[C@@]2(C)Oc3c(C)c(O)c4c(O)c(c(/C=N/NC(=O)CN5CCN(c6ccc(C(F)(F)F)cc6)CC5)c(O)c4c3C2=O)NC(=O)/C(C)=C\C=C\[C@H](C)[C@H](O)[C@@H](C)[C@@H](O)[C@@H](C)[C@H](OC(C)=O)[C@@H]1C`: the “log(1/C)” value with Bacillus subtilis came out at 5.01; in the data set with Staphylococcus aureus, 7.62; in data set [1], 4.75; in the data set on Clostridium perfringens, 8.7; in the data set on Mycolicibacterium phlei, 5.14. Also, the MIC was 9.8 µg/mL (≈ 9.7 µM) with Bacillus subtilis; 0.024 µg/mL (≈ 0.0238 µM) with Staphylococcus aureus; 18 µg/mL (≈ 17.8 µM) in data set [1]; 0.002 µg/mL (≈ 0.00198 µM) in the data set on Clostridium perfringens; 7.38 µg/mL (≈ 7.31 µM) with Mycolicibacterium phlei. For the same molecule, the outcome in the data set with Vaccinia virus was inactive. Besides, the Activity entry in the data set on L929 was “Toxic”.

The values are drawn from ChEMBL document CHEMBL3244145, “Synthesis and quantitative structure--activity relationships of some antibacterial 3-formylrifamycin SV N-(4-substituted phenyl)piperazinoacethydrazones” (J Med Chem, 1978).
